Laboratory results published in ChEMBL document CHEMBL3612017, “Rigidified A3 Adenosine Receptor Agonists: 1-Deazaadenine Modification Maintains High in Vivo Efficacy” (ACS Med Chem Lett, 2015).

Target: T1, Adenosine receptor A3 (Homo sapiens, UniProt P0DMS8)
T1 sequence (P0DMS8 whole entry): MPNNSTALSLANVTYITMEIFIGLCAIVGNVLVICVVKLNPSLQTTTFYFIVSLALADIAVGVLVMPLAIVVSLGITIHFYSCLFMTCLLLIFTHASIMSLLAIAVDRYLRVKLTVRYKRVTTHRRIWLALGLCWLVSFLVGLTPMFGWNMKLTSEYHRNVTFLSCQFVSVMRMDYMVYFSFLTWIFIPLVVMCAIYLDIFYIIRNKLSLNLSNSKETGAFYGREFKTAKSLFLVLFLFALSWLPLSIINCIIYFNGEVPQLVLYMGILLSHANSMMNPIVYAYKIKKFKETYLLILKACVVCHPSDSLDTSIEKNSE
Test: Agonist activity at human adenosine A3 receptor expressed in CHO cells assessed as inhibition of cAMP production
Assay type: functional, cell-based
Conditions: not given
In short: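 Read-out was inhibition of cyclic AMP production in membranes prepared from CHO cells expressing the human A3 receptor. The value is an EC50 with full agonism assessed.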
With `CCNc1cc(C#Cc2ccc(Cl)s2)nc2c1ncn2[C@H]1[C@H](O)[C@H](O)[C@]2(C(=O)NC)C[C@H]12` the EC50 was 1.5 nM.

Test system: Mus musculus
Test: Analgesic activity in mouse chronic constriction injury model of neuropathic pain assessed as protection of ipsilateral hind paw mechanoallodynia of sciatic nerve at 0.3 to 30 umol/kg administered through oral gavage at point of peak pain on day 7
Assay type: functional
Conditions: 168 h
In short: (§1)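 Mice had sciatic nerve chronic constriction injury. Compound was given by oral gavage on day 7, at peak pain. Mechanoallodynia was scored on the ipsilateral and contralateral hind paws at the 1 h and 3 h time points, as % protection. n = 4 per group, some n = 3.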
For `CCNc1nc(C#Cc2ccc(Cl)s2)nc2c1ncn2[C@H]1[C@H](O)[C@H](O)[C@]2(C(=O)NC)C[C@H]12`, the ED50 was 0.9 µmol/kg.
Work on `CNC(=O)[C@@]12C[C@@H]1[C@@H](n1cnc3c(NC)nc(C#Cc4ccc(Cl)s4)nc31)[C@H](O)[C@@H]2O` yielded an ED50 of 0.73 µmol/kg.

Test system: not listed separately
Test: Aqueous solubility of the compound
Assay type: physicochemical
Conditions: buffer
For `CNC(=O)[C@@]12C[C@@H]1[C@@H](n1cnc3c(NCC4CCC4)nc(-n4cc(-c5ccc(Cl)s5)nn4)nc31)[C@H](O)[C@@H]2O`, the solubility was “Insoluble”.

Target: T2, Adenosine receptor A3 (Canis lupus familiaris, UniProt Q28309)
T2 sequence (Q28309 whole entry): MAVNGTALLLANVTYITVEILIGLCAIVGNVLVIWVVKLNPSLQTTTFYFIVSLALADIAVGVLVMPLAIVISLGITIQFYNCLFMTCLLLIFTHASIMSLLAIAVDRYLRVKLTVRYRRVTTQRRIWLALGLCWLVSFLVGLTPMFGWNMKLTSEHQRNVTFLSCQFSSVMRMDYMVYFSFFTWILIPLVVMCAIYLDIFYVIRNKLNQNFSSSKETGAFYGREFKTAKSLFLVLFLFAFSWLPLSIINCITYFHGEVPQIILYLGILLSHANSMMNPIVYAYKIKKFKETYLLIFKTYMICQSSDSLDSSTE
Test: Binding affinity to canine adenosine A3 receptor expressed in HEK293 cell membranes
Conditions: not given
In short: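 Radioligand binding used membranes of HEK293 cells expressing the mouse or the canine A3 receptor. Affinities were given as Ki in nM, mean ± SEM, n = 3.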
Compound `CNC(=O)[C@@]12C[C@@H]1[C@@H](n1cnc3c(NC)nc(C#Cc4ccc(Cl)s4)nc31)[C@H](O)[C@@H]2O` has a Ki of 8.5 nM.

Same assay, conditions: read-out: Ki
Compound `CCNc1cc(C#Cc2ccc(Cl)s2)nc2c1ncn2[C@H]1[C@H](O)[C@H](O)[C@]2(C(=O)NC)C[C@H]12` has a Ki of 49 nM.
Compound `CCNc1nc(C#Cc2ccc(Cl)s2)nc2c1ncn2[C@H]1[C@H](O)[C@H](O)[C@]2(C(=O)NC)C[C@H]12` has a Ki of 1.5 nM.

Target: Adenosine receptor A2a (Homo sapiens) (UniProt P29274)
Sequence (P29274 whole entry): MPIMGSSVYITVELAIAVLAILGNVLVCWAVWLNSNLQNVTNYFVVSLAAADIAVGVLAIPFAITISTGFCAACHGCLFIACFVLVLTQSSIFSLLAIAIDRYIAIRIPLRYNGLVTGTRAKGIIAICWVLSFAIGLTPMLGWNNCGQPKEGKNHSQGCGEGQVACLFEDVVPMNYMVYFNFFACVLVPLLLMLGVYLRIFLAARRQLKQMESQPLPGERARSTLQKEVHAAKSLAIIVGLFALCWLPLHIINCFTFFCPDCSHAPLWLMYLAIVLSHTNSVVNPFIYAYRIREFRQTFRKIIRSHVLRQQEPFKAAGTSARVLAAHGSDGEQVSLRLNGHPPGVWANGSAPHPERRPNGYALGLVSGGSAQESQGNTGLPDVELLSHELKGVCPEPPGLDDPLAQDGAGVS
Test: Displacement of [3H]2-[p-(2-carboxyethyl)phenyl-ethylamino]-5'-Nethylcarboxamidoadenosine from human adenosine A2A receptor expressed in HEK293 cell membranes at 10 uM
Conditions: not given
In short: (§2)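 Radioligand binding at the human receptor subtypes. Nonspecific binding was defined with adenosine 5′-N-ethyluronamide (10 μM). Ki values came from displacement curves, mean ± SEM, n = 3 unless noted. Single-point data were expressed as % inhibition of binding at 10 μM.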
Work on `CCNc1cc(C#Cc2ccc(Cl)s2)nc2c1ncn2[C@H]1[C@H](O)[C@H](O)[C@]2(C(=O)NC)C[C@H]12` yielded an inhibition of 0%.
Work on `CCNc1nc(C#Cc2ccc(Cl)s2)nc2c1ncn2[C@H]1[C@H](O)[C@H](O)[C@]2(C(=O)NC)C[C@H]12` yielded an inhibition of 12%.
Compound `CNC(=O)[C@@]12C[C@@H]1[C@@H](n1cnc3c(NCC4CCC4)nc(-n4cc(-c5ccc(Cl)s5)nn4)nc31)[C@H](O)[C@@H]2O` has an inhibition of 42%.

Test system: Mus musculus
Test: Analgesic activity in mouse chronic constriction injury model of neuropathic pain assessed as protection of ipsilateral hind paw mechanoallodynia of sciatic nerve at 0.3 to 30 umol/kg administered through oral gavage at point of peak pain on day 7 measured at 3 hrs
Assay type: functional
Conditions: not given
In short: as §1
Compound `CCNc1cc(C#Cc2ccc(Cl)s2)nc2c1ncn2[C@H]1[C@H](O)[C@H](O)[C@]2(C(=O)NC)C[C@H]12` has an Activity of 84%.
Work on `CCNc1nc(C#Cc2ccc(Cl)s2)nc2c1ncn2[C@H]1[C@H](O)[C@H](O)[C@]2(C(=O)NC)C[C@H]12` yielded an Activity of 87%.
Work on `CNC(=O)[C@@]12C[C@@H]1[C@@H](n1cnc3c(NC)nc(C#Cc4ccc(Cl)s4)nc31)[C@H](O)[C@@H]2O` yielded an Activity of 46%.

Test system: Mus musculus
Test: Analgesic activity in mouse chronic constriction injury model of neuropathic pain assessed as protection of ipsilateral hind paw mechanoallodynia of sciatic nerve at 0.3 to 30 umol/kg administered through oral gavage at point of peak pain on day 7 relative to control measured at 1 hr
Assay type: functional
Conditions: not given
In short: as §1
`CCNc1cc(C#Cc2ccc(Cl)s2)nc2c1ncn2[C@H]1[C@H](O)[C@H](O)[C@]2(C(=O)NC)C[C@H]12` gave an Emax of 93%.
With `CCNc1nc(C#Cc2ccc(Cl)s2)nc2c1ncn2[C@H]1[C@H](O)[C@H](O)[C@]2(C(=O)NC)C[C@H]12` the Emax was 98%.
`CNC(=O)[C@@]12C[C@@H]1[C@@H](n1cnc3c(NC)nc(C#Cc4ccc(Cl)s4)nc31)[C@H](O)[C@@H]2O` showed an Emax of 93%.

Target: T3, Adenosine receptor A2b (Homo sapiens) (UniProt P29275)
T3 sequence (whole entry): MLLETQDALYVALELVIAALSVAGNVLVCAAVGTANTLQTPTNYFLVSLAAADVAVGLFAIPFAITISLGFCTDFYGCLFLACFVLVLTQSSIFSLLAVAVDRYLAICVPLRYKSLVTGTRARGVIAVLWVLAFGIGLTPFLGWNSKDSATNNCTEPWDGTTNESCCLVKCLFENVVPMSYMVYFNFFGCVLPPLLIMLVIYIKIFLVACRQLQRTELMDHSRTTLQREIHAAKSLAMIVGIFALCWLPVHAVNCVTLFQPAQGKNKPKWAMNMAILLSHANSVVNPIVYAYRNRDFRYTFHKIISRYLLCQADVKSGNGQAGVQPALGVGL
Test: Displacement of [3H]MRS1754 from human adenosine A2B receptor expressed in HEK293 cell membranes at 10 uM
Conditions: not given
With `CCNc1cc(C#Cc2ccc(Cl)s2)nc2c1ncn2[C@H]1[C@H](O)[C@H](O)[C@]2(C(=O)NC)C[C@H]12` the inhibition was 17%.

Target: T1, Adenosine receptor A3
Test: Displacement of [125I]N6-(4-amino-3-iodobenzyl)adenosine-5'-N-methyluronamide from human adenosine A3 receptor expressed in CHO cell membranes
Conditions: not given
In the case of `CCNc1cc(C#Cc2ccc(Cl)s2)nc2c1ncn2[C@H]1[C@H](O)[C@H](O)[C@]2(C(=O)NC)C[C@H]12`, the Ki is reported as 1.7 nM.
In the case of `CCNc1nc(C#Cc2ccc(Cl)s2)nc2c1ncn2[C@H]1[C@H](O)[C@H](O)[C@]2(C(=O)NC)C[C@H]12`, the Ki is reported as 3.8 nM.
In the case of `CNC(=O)[C@@]12C[C@@H]1[C@@H](n1cnc3c(NCC4CCC4)nc(-n4cc(-c5ccc(Cl)s5)nn4)nc31)[C@H](O)[C@@H]2O`, the Ki is reported as 21 nM.

Target: T4, Adenosine receptor A3 (Mus musculus, UniProt Q61618)
T4 sequence (Q61618 whole entry): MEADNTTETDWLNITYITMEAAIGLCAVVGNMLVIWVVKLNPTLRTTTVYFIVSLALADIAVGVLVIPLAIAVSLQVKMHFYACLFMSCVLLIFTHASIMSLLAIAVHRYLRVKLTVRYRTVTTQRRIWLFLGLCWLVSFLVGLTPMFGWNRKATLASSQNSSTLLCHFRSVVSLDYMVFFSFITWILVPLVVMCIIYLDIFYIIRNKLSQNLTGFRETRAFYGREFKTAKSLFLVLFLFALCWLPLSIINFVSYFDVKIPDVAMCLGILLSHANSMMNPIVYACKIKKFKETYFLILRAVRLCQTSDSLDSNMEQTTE
Test: Binding affinity to mouse adenosine A3 receptor expressed in HEK293 cell membranes
Conditions: not given
In short: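 Radioligand binding used membranes of HEK293 cells expressing the mouse or the canine A3 receptor.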
In the case of `CCNc1cc(C#Cc2ccc(Cl)s2)nc2c1ncn2[C@H]1[C@H](O)[C@H](O)[C@]2(C(=O)NC)C[C@H]12`, the Ki is reported as 16 nM.
For `CCNc1nc(C#Cc2ccc(Cl)s2)nc2c1ncn2[C@H]1[C@H](O)[C@H](O)[C@]2(C(=O)NC)C[C@H]12`, the Ki was 27 nM.

Target: 5-hydroxytryptamine receptor 2B (Homo sapiens, UniProt P41595)
Sequence (P41595 whole entry): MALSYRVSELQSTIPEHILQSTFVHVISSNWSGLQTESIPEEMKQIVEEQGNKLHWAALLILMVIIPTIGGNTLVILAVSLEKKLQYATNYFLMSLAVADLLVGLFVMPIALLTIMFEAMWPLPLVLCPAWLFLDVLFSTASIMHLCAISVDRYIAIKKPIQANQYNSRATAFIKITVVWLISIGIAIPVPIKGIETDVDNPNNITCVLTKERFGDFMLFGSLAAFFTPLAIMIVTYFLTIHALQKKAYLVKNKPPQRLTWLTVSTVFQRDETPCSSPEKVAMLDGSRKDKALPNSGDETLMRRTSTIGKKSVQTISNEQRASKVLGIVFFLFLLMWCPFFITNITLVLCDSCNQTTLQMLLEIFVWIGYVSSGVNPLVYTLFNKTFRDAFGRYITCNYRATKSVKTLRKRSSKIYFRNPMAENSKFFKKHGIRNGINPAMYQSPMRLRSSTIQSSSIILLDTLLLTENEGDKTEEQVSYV
Test: Binding affinity to 5HT2B receptor (unknown origin)
Conditions: read-out: Ki
In the case of `CCNc1cc(C#Cc2ccc(Cl)s2)nc2c1ncn2[C@H]1[C@H](O)[C@H](O)[C@]2(C(=O)NC)C[C@H]12`, the Ki is reported as 2500 nM.

Target: T5, Adenosine receptor A1 (Homo sapiens) (UniProt P30542)
T5 sequence (whole entry): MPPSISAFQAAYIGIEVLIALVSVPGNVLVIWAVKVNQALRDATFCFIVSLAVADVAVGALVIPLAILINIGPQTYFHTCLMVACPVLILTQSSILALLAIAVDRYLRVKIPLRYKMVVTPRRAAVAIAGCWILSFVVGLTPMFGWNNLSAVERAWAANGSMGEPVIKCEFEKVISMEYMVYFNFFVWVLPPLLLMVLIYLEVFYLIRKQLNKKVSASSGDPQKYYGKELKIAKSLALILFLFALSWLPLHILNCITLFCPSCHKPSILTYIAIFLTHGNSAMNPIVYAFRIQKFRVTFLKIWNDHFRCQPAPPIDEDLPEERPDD
Test: Displacement of [3H]N6-R-phenylisopropyladenosine from human adenosine A1 receptor expressed in CHO cell membranes at 10 uM
Conditions: not given
In short: as §2
In the case of `CCNc1cc(C#Cc2ccc(Cl)s2)nc2c1ncn2[C@H]1[C@H](O)[C@H](O)[C@]2(C(=O)NC)C[C@H]12`, the inhibition is reported as 10%.
`CCNc1nc(C#Cc2ccc(Cl)s2)nc2c1ncn2[C@H]1[C@H](O)[C@H](O)[C@]2(C(=O)NC)C[C@H]12` showed an inhibition of 28%.

Target: T6, Adenosine receptor A1 (Homo sapiens, UniProt P30542)
T6 sequence (P30542 whole entry): T5 sequence (whole entry)
Test: Displacement of [3H]N6-R-phenylisopropyladenosine from human adenosine A1 receptor expressed in CHO cell membranes
Conditions: not given
In short: as §2
In the case of `CNC(=O)[C@@]12C[C@@H]1[C@@H](n1cnc3c(NCC4CCC4)nc(-n4cc(-c5ccc(Cl)s5)nn4)nc31)[C@H](O)[C@@H]2O`, the Ki is reported as 710 nM.

Test system: Mus musculus
Test: Analgesic activity in mouse chronic constriction injury model of neuropathic pain assessed as time of peak protection at 0.3 to 30 umol/kg administered through oral gavage at point of peak pain on day 7
Assay type: functional
Conditions: not given
In short: as §1
Work on `CCNc1cc(C#Cc2ccc(Cl)s2)nc2c1ncn2[C@H]1[C@H](O)[C@H](O)[C@]2(C(=O)NC)C[C@H]12` yielded a Time of 1 h.
With `CCNc1nc(C#Cc2ccc(Cl)s2)nc2c1ncn2[C@H]1[C@H](O)[C@H](O)[C@]2(C(=O)NC)C[C@H]12` the Time was 1 h.
Work on `CNC(=O)[C@@]12C[C@@H]1[C@@H](n1cnc3c(NC)nc(C#Cc4ccc(Cl)s4)nc31)[C@H](O)[C@@H]2O` yielded a Time of 1 h.

Test system: Mus musculus
Test: Effect on contralateral side hind paw in mouse chronic constriction injury model of neuropathic pain at 0.3 to 30 umol/kg administered through oral gavage at point of peak pain on day 7
Assay type: ADME, organism-based
Conditions: in vivo
In short: as §1
With `CCNc1cc(C#Cc2ccc(Cl)s2)nc2c1ncn2[C@H]1[C@H](O)[C@H](O)[C@]2(C(=O)NC)C[C@H]12` the Activity was “Non-toxic”.
In the case of `CCNc1nc(C#Cc2ccc(Cl)s2)nc2c1ncn2[C@H]1[C@H](O)[C@H](O)[C@]2(C(=O)NC)C[C@H]12`, the Activity is reported as “Non-toxic”.
In the case of `CNC(=O)[C@@]12C[C@@H]1[C@@H](n1cnc3c(NC)nc(C#Cc4ccc(Cl)s4)nc31)[C@H](O)[C@@H]2O`, the Activity is reported as “Non-toxic”.

Test system: Mus musculus
Test: Analgesic activity in mouse chronic constriction injury model of neuropathic pain assessed as time duration protection hind paw mechanoallodynia of sciatic nerve at 3 umol/kg administered through oral gavage at point of peak pain on day 7
Assay type: functional
Conditions: not given
In short: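 In CCI mice, 3 μmol/kg was given p.o. on day 7. The time course of protection against hind paw mechanoallodynia was followed, n = 4. Data were mean ± SEM, analysed by two-tailed two-way ANOVA with Bonferroni comparisons versus day 0.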
`CCNc1cc(C#Cc2ccc(Cl)s2)nc2c1ncn2[C@H]1[C@H](O)[C@H](O)[C@]2(C(=O)NC)C[C@H]12` showed a Time of 5 h.
